Laboratory results from ChEMBL document CHEMBL4339252, “Prenylated Stilbenoids Affect Inflammation by Inhibiting the NF-κB/AP-1 Signaling Pathway and Cyclooxygenases and Lipoxygenase” (J Nat Prod, 2019).
Activity calls are given as the source filed them. The rule behind the calls is not given here.

Legend:
THP-1 [1] = assay: Antiinflammatory activity in PMA-differentiated human THP1 cells assessed as inhibition of TNFalpha production at 1 uM pre-incubated for 1 hr before LPS-stimulation for 24 hrs by ELISA; type: functional, cell-based
How it was run: (§1)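 THP-1 monocytes grown in RPMI 1640 with 10% FBS and antibiotics at 37 °C, plated at 5 × 10^5 cells/well and differentiated to macrophages with phorbol myristate acetate. Pretreated 1 h with compound in DMSO, or DMSO vehicle. Then stimulated with E. coli 0111:B4 LPS (1 μg/mL); unstimulated controls got no LPS. Medium collected after 24 h, cytokine measured by ELISA. Triplicates, three or more independent experiments, means ± SE.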

Homo sapiens = species on record: Homo sapiens; assay: Inhibition of LPS-stimulation dependent TLR4-induced NF-kappaB/AP-1 signaling cascade in human THP1-XBlue-MD2-CD14 cells at 1 uM pre-incubated for 1 hr before LPS-stimulation for 24 hrs by spectrophotometry
How it was run: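 THP-1-XBlue-MD2-CD14 reporter cells (5 × 10^5/well) pretreated 1 h with compound in DMSO, then stimulated with LPS (1 μg/mL) for 24 h. NF-κB/AP-1 activity read with Quanti-Blue reagent as OD at 655 nm and expressed against vehicle (100%). Five independent experiments in triplicate, means ± SE.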

THP-1 [2] = assay: Cytotoxicity against human THP1 cells assessed as reduction in cell viability incubated for 24 hrs by WST1 dye based assay; conditions: THP-1, 24 h
How it was run: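 Undifferentiated THP-1 cells moved to serum-free medium at 5 × 10^5 cells/well. After 2 h, compounds in DMSO added at 0.125−20 μM and incubated 24 h. Viability read with WST-1 reagent. IC50 taken from four-parameter logistic fits of at least five-point curves, serial measurements in triplicate, means ± SE.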

THP-1 [3] = assay: Antiinflammatory activity in PMA-differentiated human THP1 cells assessed as inhibition of IL-1beta production at 1 uM pre-incubated for 1 hr before LPS-stimulation for 24 hrs by ELISA; type: functional, cell-based; how it was run: as §1
THP-1 [4] = assay: Induction of IL-1beta production in PMA-differentiated human THP1 cells at 1 uM pre-incubated for 1 hr before LPS-stimulation for 24 hrs by ELISA; type: cell-based; conditions: thp-1, 24 h; how it was run: as §1
THP-1 [5] = assay: Induction of TNFalpha production in PMA-differentiated human THP1 cells at 1 uM pre-incubated for 1 hr before LPS-stimulation for 24 hrs by ELISA; type: cell-based; conditions: thp-1, 24 h; how it was run: as §1
[6] = target: T1, Prostaglandin G/H synthase 2 (Homo sapiens, UniProt P35354); assay: Inhibition of human recombinant COX2 assessed as reduction in PGE2 production using arachidonic acid substrate by ELISA
T1 sequence (P35354 whole entry): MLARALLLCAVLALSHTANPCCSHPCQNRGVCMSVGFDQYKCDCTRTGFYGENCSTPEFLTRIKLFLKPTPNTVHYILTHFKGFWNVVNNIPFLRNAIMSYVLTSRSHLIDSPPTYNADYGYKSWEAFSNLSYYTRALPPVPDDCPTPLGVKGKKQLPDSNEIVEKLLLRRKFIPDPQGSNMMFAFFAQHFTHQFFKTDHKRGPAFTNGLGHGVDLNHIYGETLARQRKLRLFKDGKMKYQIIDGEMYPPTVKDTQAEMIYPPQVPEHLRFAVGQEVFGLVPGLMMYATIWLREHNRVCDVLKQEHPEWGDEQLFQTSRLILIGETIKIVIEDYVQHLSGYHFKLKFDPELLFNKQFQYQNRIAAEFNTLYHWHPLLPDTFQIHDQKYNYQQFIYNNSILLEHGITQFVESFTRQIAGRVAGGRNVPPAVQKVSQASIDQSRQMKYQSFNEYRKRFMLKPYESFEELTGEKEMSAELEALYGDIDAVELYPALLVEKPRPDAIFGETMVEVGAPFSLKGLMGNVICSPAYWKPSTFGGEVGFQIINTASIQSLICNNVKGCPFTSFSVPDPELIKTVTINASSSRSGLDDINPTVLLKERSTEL

[7] = target: T2, Polyunsaturated fatty acid 5-lipoxygenase (Homo sapiens, UniProt P09917); assay: Inhibition of human recombinant 5-LOX assessed as reduction in leukotriene B4 synthesis using arachidonic acid substrate by ELISA
T2 sequence (P09917 whole entry): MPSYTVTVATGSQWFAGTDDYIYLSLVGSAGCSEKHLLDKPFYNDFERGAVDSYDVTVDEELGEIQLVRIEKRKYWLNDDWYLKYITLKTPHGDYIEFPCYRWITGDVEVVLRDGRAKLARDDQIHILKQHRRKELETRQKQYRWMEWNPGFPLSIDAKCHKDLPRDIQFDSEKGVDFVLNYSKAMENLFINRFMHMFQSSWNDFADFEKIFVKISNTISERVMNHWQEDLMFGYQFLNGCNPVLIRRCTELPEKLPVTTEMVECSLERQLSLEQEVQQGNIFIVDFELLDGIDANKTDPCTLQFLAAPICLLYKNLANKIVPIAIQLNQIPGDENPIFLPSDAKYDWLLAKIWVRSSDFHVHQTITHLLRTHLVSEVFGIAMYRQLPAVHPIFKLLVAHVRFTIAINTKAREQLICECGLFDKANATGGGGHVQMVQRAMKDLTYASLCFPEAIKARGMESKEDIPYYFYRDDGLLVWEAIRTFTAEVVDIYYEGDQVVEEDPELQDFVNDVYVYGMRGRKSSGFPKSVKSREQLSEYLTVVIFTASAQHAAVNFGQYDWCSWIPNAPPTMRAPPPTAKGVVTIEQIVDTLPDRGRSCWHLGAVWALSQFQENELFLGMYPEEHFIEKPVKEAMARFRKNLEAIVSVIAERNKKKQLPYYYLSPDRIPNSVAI

[8] = Selectivity index, ratio of IC50 for inhibition of ram seminal vesicle COX1 to IC50 for inhibition of human recombinant COX2
[9] = target: T3, Prostaglandin G/H synthase 1 (Ovis aries, UniProt P05979); assay: Inhibition of ram seminal vesicle COX1 assessed as reduction in PGE2 production using arachidonic acid substrate by ELISA
T3 sequence (P05979 whole entry): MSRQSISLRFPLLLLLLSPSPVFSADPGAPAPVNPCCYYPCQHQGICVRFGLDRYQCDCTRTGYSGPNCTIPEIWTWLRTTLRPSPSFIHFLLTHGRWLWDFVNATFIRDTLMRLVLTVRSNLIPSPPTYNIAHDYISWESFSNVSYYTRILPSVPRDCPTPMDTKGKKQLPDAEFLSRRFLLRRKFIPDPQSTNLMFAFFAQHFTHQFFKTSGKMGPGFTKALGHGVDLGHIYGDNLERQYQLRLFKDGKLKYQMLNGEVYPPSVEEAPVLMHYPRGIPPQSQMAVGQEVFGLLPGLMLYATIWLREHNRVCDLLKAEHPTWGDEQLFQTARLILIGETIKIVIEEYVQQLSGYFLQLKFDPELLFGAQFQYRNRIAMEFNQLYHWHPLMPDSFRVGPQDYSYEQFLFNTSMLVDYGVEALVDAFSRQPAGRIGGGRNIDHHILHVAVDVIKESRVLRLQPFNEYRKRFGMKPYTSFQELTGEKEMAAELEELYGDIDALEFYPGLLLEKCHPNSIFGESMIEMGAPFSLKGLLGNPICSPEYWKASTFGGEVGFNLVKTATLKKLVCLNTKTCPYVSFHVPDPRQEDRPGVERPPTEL

THP-1 [10] = assay: Induction of IL-1beta production in PMA-differentiated human THP1 cells at 0.1 uM pre-incubated for 1 hr before LPS-stimulation for 24 hrs by ELISA; type: cell-based; conditions: thp-1, 24 h; how it was run: as §1
THP-1 [11] = assay: Antiinflammatory activity in PMA-differentiated human THP1 cells assessed as inhibition of TNFalpha production at 0.1 uM pre-incubated for 1 hr before LPS-stimulation for 24 hrs by ELISA; type: functional, cell-based; how it was run: as §1
[12] = target: c-Jun N-terminal kinase, JNK (Homo sapiens) (UniProt P45983+P53779+P45984); assay: Inhibition of JNK phosphorylation in LPS-stimulated human THP1-XBlue-MD2-CD14 cells at 1 uM pre-incubated for 1 hr before LPS-stimulation for 30 mins by Western blot analysis
How it was run: (§2)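 THP-1-XBlue-MD2-CD14 cells pretreated with compound (1 μM), then LPS (1 μg/mL) added 1 h later. Lysates taken 30 min after LPS. 9 μg protein run on 12% PAGE, blotted to PVDF, blocked in 5% BSA. Probed for IκB-α, total and phospho p38, ERK1/2 and JNK, with β-actin as reference. ECL chemiluminescence; three independent experiments.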

[13] = target: MAP kinase p38 (Homo sapiens) (UniProt O15264+Q15759+Q16539+P53778); assay: Inhibition of p38 phosphorylation in LPS-stimulated human THP1-XBlue-MD2-CD14 cells at 1 uM pre-incubated for 1 hr before LPS-stimulation for 30 mins by Western blot analysis; how it was run: as §2
[14] = target: Mitogen-activated protein kinase; ERK1/ERK2 (Homo sapiens) (UniProt P27361+P28482); assay: Inhibition of ERK1/2 phosphorylation in LPS-stimulated human THP1-XBlue-MD2-CD14 cells at 1 uM pre-incubated for 1 hr before LPS-stimulation for 30 mins by Western blot analysis; how it was run: as §2
[15] = target: T4, NF-kappa-B inhibitor alpha (Homo sapiens) (UniProt P25963); assay: Inhibition of IkappaBalpha degradation in LPS-stimulated human THP1-XBlue-MD2-CD14 cells at 1 uM pre-incubated for 1 hr before LPS-stimulation for 30 mins by Western blot analysis; how it was run: as §2
T4 sequence (whole entry): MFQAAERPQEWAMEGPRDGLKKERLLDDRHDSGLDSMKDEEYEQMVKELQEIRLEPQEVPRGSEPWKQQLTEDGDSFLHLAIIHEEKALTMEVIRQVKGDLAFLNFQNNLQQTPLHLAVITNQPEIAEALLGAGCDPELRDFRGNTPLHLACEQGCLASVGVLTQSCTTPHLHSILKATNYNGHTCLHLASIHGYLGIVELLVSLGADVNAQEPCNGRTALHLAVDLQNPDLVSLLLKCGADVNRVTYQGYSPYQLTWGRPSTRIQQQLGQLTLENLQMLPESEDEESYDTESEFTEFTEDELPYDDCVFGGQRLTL

Sequence of Mitogen-activated protein kinase; ERK1/ERK2 (Homo sapiens) (P27361 whole entry, looked up): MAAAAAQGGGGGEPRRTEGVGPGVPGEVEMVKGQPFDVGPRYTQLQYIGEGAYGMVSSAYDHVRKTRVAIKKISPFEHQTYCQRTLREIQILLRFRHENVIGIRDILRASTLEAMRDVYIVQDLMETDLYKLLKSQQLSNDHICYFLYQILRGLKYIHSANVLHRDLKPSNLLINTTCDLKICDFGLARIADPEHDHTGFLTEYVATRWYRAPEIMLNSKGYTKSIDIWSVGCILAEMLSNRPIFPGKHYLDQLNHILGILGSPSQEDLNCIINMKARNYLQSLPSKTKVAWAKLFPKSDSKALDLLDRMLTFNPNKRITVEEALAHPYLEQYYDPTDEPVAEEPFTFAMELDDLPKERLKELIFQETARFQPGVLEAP
Sequence of Mitogen-activated protein kinase; ERK1/ERK2 (Homo sapiens) (P28482 whole entry, looked up): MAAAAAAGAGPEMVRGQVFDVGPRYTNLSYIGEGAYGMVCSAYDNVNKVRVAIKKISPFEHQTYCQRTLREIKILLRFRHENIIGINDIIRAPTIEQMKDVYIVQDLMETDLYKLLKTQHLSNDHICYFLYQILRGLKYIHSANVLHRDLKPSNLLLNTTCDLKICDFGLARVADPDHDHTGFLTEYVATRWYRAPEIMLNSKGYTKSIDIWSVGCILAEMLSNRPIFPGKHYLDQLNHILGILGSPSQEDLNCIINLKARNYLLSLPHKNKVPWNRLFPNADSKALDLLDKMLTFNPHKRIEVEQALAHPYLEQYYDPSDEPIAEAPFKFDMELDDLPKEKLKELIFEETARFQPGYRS

| Structure (SMILES) | inhibition (Homo sapiens) | IC50 [6] [µM] | Ratio IC50 [8] | IC50 [9] [µM] | IC50 ([7]; read-out: IC50) [µM] | inhibition (THP-1 [1]) | IC50 (THP-1 [2]) [µM] | inhibition (THP-1 [3]) | also measured |
| --- | --- | --- | --- | --- | --- | --- | --- | --- | --- |
| CC(C)=CCc1c(O)cc(/C=C/c2ccc(O)cc2O)cc1O | – | – | – | – | – | inactive | > 10 | – | Activity (THP-1 [4]): Toxic; Activity (THP-1 [5]): Toxic |
| C=CC(C)(C)c1cc(/C=C/c2cc(OC)cc(OC)c2)ccc1OC | Active | – | – | – | – | Active | > 10 | inactive | – |
| COc1cc(/C=C/c2ccc(OC)c(CC=C(C)C)c2)cc(OC)c1 | – | – | – | – | – | Active | > 10 | Active | – |
| C[C@]12C=CC(=O)C=C1CC[C@@H]1[C@@H]2C(=O)C[C@@]2(C)[C@H]1CC[C@]2(O)C(=O)CO | Active | – | – | – | – | – | – | – | – |
| CC(C)=CCc1c(O)cc2c(c1/C=C\c1ccc(O)cc1)CCC(C)(C)O2 | – | – | – | – | – | Active | 4.9 | – | – |
| COc1ccc(/C=C/c2c(CC=C(C)C)c(O)cc3c2CC(O)C(C)(C)O3)cc1 (stereo not given) | – | – | – | – | – | inactive | 1.8 | – | Activity (THP-1 [10]): Toxic; inhibition (THP-1 [11]): Active |
| CC1(C)C=Cc2c(O)cc(/C=C/c3ccc(O)cc3)cc2O1 [ARAHYPIN-5] | Active | > 20 | – | 13.3 | 2.4 | Active | > 10 | inactive | inhibition [12]: inactive; inhibition [13]: inactive; inhibition [14]: inactive; inhibition [15]: Active |

Second part, led by results:

| inhibition (Homo sapiens) | IC50 [6] [µM] | Ratio IC50 [8] | IC50 [9] [µM] | IC50 ([7]; read-out: IC50) [µM] | Structure (SMILES) | inhibition (THP-1 [1]) | IC50 (THP-1 [2]) [µM] | inhibition (THP-1 [3]) | also measured |
| --- | --- | --- | --- | --- | --- | --- | --- | --- | --- |
| Active | – | – | – | – | COc1cc(/C=C\c2ccc(OC)c(CC=C(C)C)c2)cc(OC)c1 | Active | > 10 | Active | – |
| – | 35.5 | 0.36 | 12.6 | – | COc1ccc(/C=C/c2c(CC=C(C)C)c(O)cc3c2CCC(C)(C)O3)cc1O | Active | 3.3 | – | IC50 [7]: Not Active |
| – | 14.7 | 0.06 | 0.9 | 0.9 | COc1ccc(/C=C/c2c(CC=C(C)C)c(O)cc(O)c2CC=C(C)C)cc1O | Active | 3.9 | – | – |
| Active | 5.7 | 0.07 | 0.4 | 0.9 | CC(C)=CCc1c(O)cc(O)c(CC=C(C)C)c1/C=C/c1ccc(O)cc1 | Active | 12.8 | Active | – |
| Active | 4.7 | 0.17 | 0.8 | 1.1 | COc1ccc(/C=C/c2c(CC=C(C)C)c(O)cc(O)c2CC=C(C)C)cc1 | Active | 2.7 | – | – |
